Data on 28 compounds can be found in ChEMBL document CHEMBL1641602, “Quinolones as HCV NS5B polymerase inhibitors” (Bioorg Med Chem Lett, 2011).

Data set [1] deals with Hepatitis C virus. In words: Antiviral activity against HCV 1b infected in human HuH7 cells assessed as total viral RNA level after 48 hrs by RT-qPCR analysis. Format: functional, organism-based, Hepacivirus hominis, genotype 1b, Huh-7. The procedure, abridged: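 Huh7/Clone A genotype 1b replicon cells, seeded at 40,000 per well in growth medium without G418, incubated overnight at 37 °C, 5% CO2. Compounds serially diluted in DMSO (final 0.5%), seven concentrations in triplicate, 48 h at 37 °C. Total RNA extracted and replicon RNA quantified by TaqMan RT-qPCR, normalized to untreated cells (100%).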

Data set [2] in a line: Inhibition of Hepatitis C virus 1b BK NS5B Cdelta21 polymerase by scintillation proximity assay. Further details: species or system Hepatitis C virus (isolate BK); call rule not given here.
The nature of data set [3]: Cytotoxicity against human HuH7 cells. Format: cell-based, Huh-7.
Data set [4] relates to Hepatitis C virus. In words: Antiviral activity against HCV 1a infected in human HuH7 cells assessed as total viral RNA level after 48 hrs by RT-qPCR analysis. It is filed as functional, organism-based, Hepacivirus hominis. Particulars: subtype 1a, Huh-7, 48 h. For orientation: In qPCR the cycle at which signal appears reflects the starting amount.
Data set [5] concerns RNA-directed RNA polymerase (Hepacivirus hominis), O39930 [M423F]. Put plainly: Inhibition of HCV 1b BK NS5B polymerase NNI-2 allosteric site M423F mutant by scintillation proximity assay relative to wild-type. Particulars: Hepatitis C virus (isolate BK). The method, boiled down:
(§1)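 SPA polymerase assay at 22 °C: 50 nM genotype 1b BK NS5B (C-terminal 21-residue deletion), mutant and wild-type, preincubated with inhibitor in pH 7.5 Tris buffer with MgCl2, DTT, KCl, BSA and 5% DMSO. Started with [3H]UTP, 1 µM UTP, biotinylated oligo(rU12) and poly(rA); stopped at 120 min with streptavidin SPA beads, then CsCl, then counted. Fold-change in inhibition over wild-type.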
On the technique in general: SPA uses beads or plates that emit light when radiolabelled molecules are held near them.

Data set [6] deals with RNA-directed RNA polymerase (Hepacivirus hominis), O39930 [P495L]. Put plainly: Inhibition of HCV 1b BK NS5B polymerase NNI-1 allosteric site P495L mutant by scintillation proximity assay relative to wild-type. Particulars: Hepatitis C virus (isolate BK). The method, boiled down:
as §1

Where [7] appears, read: Hepatitis C virus, genotype 1b, Huh-7, 48 h, read-out: EC50.

Where only a bound is given, the exact number is not on record here.

RNA-directed RNA polymerase (Hepacivirus hominis), O39930 [M423F], sequence (O39930 entry or part of it M423F): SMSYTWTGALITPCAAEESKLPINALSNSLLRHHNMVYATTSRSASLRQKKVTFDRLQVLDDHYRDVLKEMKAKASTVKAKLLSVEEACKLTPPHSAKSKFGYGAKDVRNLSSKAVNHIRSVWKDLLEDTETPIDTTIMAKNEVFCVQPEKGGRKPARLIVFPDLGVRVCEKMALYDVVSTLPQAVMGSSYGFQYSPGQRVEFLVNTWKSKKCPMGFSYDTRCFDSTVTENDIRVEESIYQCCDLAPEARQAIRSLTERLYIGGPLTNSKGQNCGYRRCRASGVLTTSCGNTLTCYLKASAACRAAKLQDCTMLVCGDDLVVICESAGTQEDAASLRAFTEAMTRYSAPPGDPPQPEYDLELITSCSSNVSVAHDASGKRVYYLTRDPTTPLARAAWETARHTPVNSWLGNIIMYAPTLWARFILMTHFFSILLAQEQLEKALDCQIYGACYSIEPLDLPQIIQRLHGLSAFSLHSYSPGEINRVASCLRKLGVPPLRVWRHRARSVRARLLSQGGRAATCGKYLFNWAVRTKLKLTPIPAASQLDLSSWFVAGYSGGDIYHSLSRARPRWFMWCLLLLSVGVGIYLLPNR
RNA-directed RNA polymerase (Hepacivirus hominis), O39930 [P495L], sequence (O39930 entry or part of it P495L): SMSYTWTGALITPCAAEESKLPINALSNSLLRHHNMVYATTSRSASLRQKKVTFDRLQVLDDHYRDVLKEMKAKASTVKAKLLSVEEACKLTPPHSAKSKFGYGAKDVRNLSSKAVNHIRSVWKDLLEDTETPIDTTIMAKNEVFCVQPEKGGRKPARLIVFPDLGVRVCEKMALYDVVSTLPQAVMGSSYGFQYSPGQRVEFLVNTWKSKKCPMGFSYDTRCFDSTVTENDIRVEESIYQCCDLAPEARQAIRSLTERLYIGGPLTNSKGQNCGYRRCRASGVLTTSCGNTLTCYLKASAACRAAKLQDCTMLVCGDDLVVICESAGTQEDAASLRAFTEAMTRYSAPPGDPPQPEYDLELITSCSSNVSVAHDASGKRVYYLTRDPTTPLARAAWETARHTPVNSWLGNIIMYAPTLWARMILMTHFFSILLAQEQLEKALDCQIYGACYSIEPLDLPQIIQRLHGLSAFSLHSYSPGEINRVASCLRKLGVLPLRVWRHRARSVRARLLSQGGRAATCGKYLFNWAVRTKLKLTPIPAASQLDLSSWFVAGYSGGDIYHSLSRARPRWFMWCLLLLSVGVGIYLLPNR

As usually defined, the EC50 is the concentration that produces a half-maximal response. In general, IC50 refers to the point on the concentration scale where inhibition reaches its midpoint. The term GI50 denotes the concentration at which growth is held to half of that of the control. For `COc1cc2c(=O)c(C(=O)c3ccc(C)cc3)cn(Cc3ccc(N)cc3)c2cc1OC`, in data set [1] (huh-7), the EC50 result is “Not Active”. Also, the IC50 in data set [2] is 140 µM. For the same compound, the GI50 result in data set [3] (huh-7) is recorded as “Not Active”.

With `CN1CCN(c2cc3c(cc2F)c(=O)c(NC(=O)NCc2ccc(Cl)cc2)cn3Cc2ccc(Cl)cc2)CC1`, in data set [1] (huh-7), the EC50 entry was “Not Active”. Further, the IC50 in data set [2] was > 150 µM. Further, the GI50 result in data set [3] (huh-7) is “Not Active”.

In the case of `COc1cc2c(=O)c(C(=O)c3ccc(C)cc3)cn(Cc3ccc(C(C)(C)C)cc3)c2cc1OC`, the EC50 in data set [1] (setting [7]) stood at 9.5 µM. The compound further registered an IC50 in data set [2] of 0.68 µM. The GI50 in data set [3] (HuH7 cells, read-out: GI50) was > 25 µM.

For `COc1cc2c(=O)c(C(=O)c3ccc(C)cc3)cn(CC3CCCCC3)c2cc1OC`, the EC50 in data set [1] (setting [7]) was found to be 38 µM. Also, in data set [2], the half-maximal inhibitory concentration (IC50) was determined as 9 µM. Besides, the GI50 in data set [3] (HuH7 cells, read-out: GI50) worked out at 22 µM.

For the compound `CCOC(=O)c1cn(Cc2ccc(Cl)cc2)c2cc(OC)c(OC)cc2c1=O`, the EC50 in data set [1] (setting [7]) is > 15 µM. Moreover, the half-maximal inhibitory concentration (IC50) in data set [2] was 16 µM. Moreover, in data set [3] (HuH7 cells, read-out: GI50), the 50% growth inhibitory concentration (GI50) was > 15 µM.

On to `COc1cc2c(=O)c(C(=O)OCc3ccc(C)cc3)cn(Cc3ccc(C(F)(F)F)cc3F)c2cc1OC`, for which, in data set [1] (setting [7]), the EC50 was found to be 0.23 µM. In data set [2], the IC50 amounted to 0.008 µM. Also, in data set [3] (HuH7 cells, read-out: GI50), the GI50 turned out to be 20 µM.

In the case of `CN1CCN(c2cc3c(cc2F)c(=O)c(NC(=O)NCc2ccccc2)cn3Cc2ccccc2)CC1`, in data set [1] (huh-7), the EC50 result was “Not Active”. In addition, in data set [2], the IC50 came to 26 µM. Further, the concentration for 50% growth inhibition (GI50) result in data set [3] (huh-7) is reported as “Not Active”.

Turning to `O=C(OCc1ccc(Cl)cc1)c1cn(Cc2ccc(Cl)cc2)c2cc(N3CCNCC3)c(F)cc2c1=O`, the EC50 in data set [1] (setting [7]) was 0.12 µM; in data set [4], 0.41 µM. For the same compound, it took 0.01 µM to reach half-maximal inhibition in data set [2] (IC50). The GI50 in data set [3] (HuH7 cells, read-out: GI50) was found to be 1.1 µM.

As to `COc1cc2c(=O)c(C(=O)c3ccc(C)cc3)cn(Cc3ccc(C(C)C)cc3)c2cc1OC`, the fold change (FC) is > 200 in data set [5] and 1 in data set [6]. The concentration giving a half-maximal response (EC50) in data set [1] (setting [7]) is 11.7 µM. The compound also returned an IC50 in data set [2] of 1.15 µM. For the same compound, the GI50 in data set [3] (HuH7 cells, read-out: GI50) came to 15.5 µM.

For the compound `COc1cc2c(=O)c(C(=O)c3ccc(C)cc3)cn(Cc3ccccc3)c2cc1OC`, the EC50 result in data set [1] (huh-7) was “Not Active”. The compound further came in with an IC50 in data set [2] of 170 µM. Moreover, in data set [3] (huh-7), the GI50 entry is reported as “Not Active”.

On to `O=C(OCc1ccc(Cl)cc1)c1cn(Cc2ccc(Cl)cc2)c2cc(N3CCOCC3)c(F)cc2c1=O`, for which the half-maximal effective concentration (EC50) in data set [1] (setting [7]) was determined as 1.7 µM. The compound further returned an IC50 in data set [2] of 0.02 µM. The GI50 in data set [3] (HuH7 cells, read-out: GI50) was > 12 µM.

On to `COc1cc2c(=O)c(C(=O)c3ccc(C)cc3)cn(Cc3ccc(Cl)cc3)c2cc1OC`, for which the EC50 in data set [1] (setting [7]) turned out to be 11.7 µM. In data set [2], this compound registered an IC50 of 1.1 µM. Besides, the GI50 in data set [3] (HuH7 cells, read-out: GI50) stood at 15.5 µM.

As for `COc1cc2c(=O)c(C(=O)c3ccc(C)cc3)cn(Cc3ccc(Cl)c(Cl)c3)c2cc1OC`, in data set [1] (huh-7), the EC50 entry is “Not Active”. The compound also came in with an IC50 in data set [2] of 1.1 µM. Moreover, the GI50 entry in data set [3] (huh-7) is “Not Active”.

For the compound `CN1CCN(c2cc3c(cc2F)c(=O)c(NC(=O)Cc2ccc(Cl)cc2)cn3Cc2ccccc2)CC1`, the EC50 entry in data set [1] (huh-7) is listed as “Not Active”. Also, in data set [2], the IC50 worked out at 2 µM. Also, the GI50 result in data set [3] (huh-7) is reported as “Not Active”.

As for `COc1cc2c(=O)c(C(=O)c3ccc(C)cc3)cn(Cc3ccc(S(C)(=O)=O)cc3)c2cc1OC`, in data set [1] (setting [7]), the EC50 came out at 25.3 µM. In data set [2], this compound yielded an IC50 of 0.5 µM. In addition, in data set [3] (HuH7 cells, read-out: GI50), the GI50 was > 50 µM.

Regarding `COc1cc2c(=O)c(C(=O)c3ccc(C)cc3)cn(Cc3ccc(S(N)(=O)=O)cc3)c2cc1OC`, the EC50 in data set [1] (setting [7]) is > 50 µM. This compound had an IC50 in data set [2] of 0.85 µM. The 50% growth inhibitory concentration (GI50) in data set [3] (HuH7 cells, read-out: GI50) was > 25 µM.

For `CN1CCN(c2cc3c(cc2F)c(=O)c(NC(=O)Cc2ccccc2)cn3Cc2ccc(Cl)cc2)CC1`, the EC50 entry in data set [1] (huh-7) is recorded as “Not Active”. The compound also registered an IC50 in data set [2] of 4.6 µM. Moreover, the concentration for 50% growth inhibition (GI50) entry in data set [3] (huh-7) is on record as “Not Active”.

Consider `COc1cc2c(=O)c(C(=O)c3ccc(C)cc3)cn(CC3CC3)c2cc1OC`, for which the EC50 entry in data set [1] (huh-7) was “Not Active”. Besides, the IC50 in data set [2] came out at 120 µM. Also, the GI50 entry in data set [3] (huh-7) is “Not Active”.

Take `COc1cc2c(=O)c(C(=O)OCc3ccccc3C)cn(Cc3ccc(C(F)(F)F)cc3F)c2cc1OC`: the EC50 in data set [1] (setting [7]) amounted to 0.71 µM. In data set [2], this compound gave an IC50 of 0.015 µM. Further, the GI50 in data set [3] (HuH7 cells, read-out: GI50) was found to be 31 µM.

`O=C(NCc1ccc(Cl)cc1)c1cn(Cc2ccc(Cl)cc2)c2cc(N3CCOCC3)c(F)cc2c1=O`: the concentration giving a half-maximal response (EC50) result in data set [1] (huh-7) is recorded as “Not Active”. The same compound displayed an IC50 in data set [2] of 16 µM. Further, in data set [3] (huh-7), the GI50 entry is “Not Active”.

Consider `COc1cc2c(=O)c(C(=O)OCc3cccc(C)c3)cn(Cc3ccc(C(F)(F)F)cc3F)c2cc1OC`, for which the EC50 in data set [1] (setting [7]) stood at 1.2 µM. Moreover, in data set [2], the half-inhibitory concentration (IC50) came out at 0.06 µM. Further, the GI50 in data set [3] (HuH7 cells, read-out: GI50) was 7.3 µM.

As for `COc1cc2c(=O)c(COCc3ccc(Cl)cc3)cn(Cc3ccccc3)c2cc1OC`, the EC50 entry in data set [1] (huh-7) is “Not Active”. Besides, in data set [2], the midpoint of inhibition, the IC50, lay at 100 µM. Also, the GI50 result in data set [3] (huh-7) is recorded as “Not Active”.

With `COc1cc2c(=O)c(C(=O)c3ccc(C)cc3)cn(CCc3ccccc3)c2cc1OC`, the EC50 result in data set [1] (huh-7) is listed as “Not Active”. For the same compound, half-maximal inhibition in data set [2] (IC50) was put at 110 µM. For the same compound, in data set [3] (huh-7), the concentration for 50% growth inhibition (GI50) entry is “Not Active”.

As for `COc1cc2c(=O)c(C(=O)OCc3ccc(Cl)cc3)cn(Cc3ccc(Cl)cc3)c2cc1OC`, in data set [1] (setting [7]), the half-maximal effective concentration (EC50) came to 1.2 µM. In data set [2], the IC50 amounted to 0.02 µM. The GI50 in data set [3] (HuH7 cells, read-out: GI50) turned out to be 28.3 µM.

For the compound `COc1cc2c(=O)c(S(=O)(=O)CCc3ccc(Cl)cc3)cn(Cc3ccccc3)c2cc1OC`, the EC50 entry in data set [1] (huh-7) was “Not Active”. In addition, the IC50 in data set [2] was > 150 µM. Besides, the GI50 entry in data set [3] (huh-7) is given as “Not Active”.

As to `CN(Cc1ccc(Cl)cc1)C(=O)c1cn(Cc2ccc(Cl)cc2)c2cc(N3CCOCC3)c(F)cc2c1=O`, the concentration giving a half-maximal response (EC50) result in data set [1] (huh-7) was “Not Active”. In data set [2], this compound had an IC50 of 330 µM. For the same compound, the GI50 entry in data set [3] (huh-7) is listed as “Not Active”.

Take `COc1cc2c(=O)c(C(=O)c3ccc(C)cc3)cn(CCCc3ccccc3)c2cc1OC`: the EC50 result in data set [1] (huh-7) is given as “Not Active”. The IC50 in data set [2] was found to be 2.2 µM. In addition, the GI50 entry in data set [3] (huh-7) is recorded as “Not Active”.

For `COc1cc2c(=O)c(C(=O)c3ccc(C)cc3)cn(Cc3ccc(C(F)(F)F)cc3F)c2cc1OC`, the EC50 in data set [1] (setting [7]) was > 12 µM. Also, in data set [2], the half-inhibitory concentration (IC50) was 0.41 µM. Moreover, the GI50 in data set [3] (HuH7 cells, read-out: GI50) is > 25 µM.
